AI-2 QS mod – modulates the Vibrio harveyi AI-2 quorum sensing system; Vibrio harveyi JMH597 AI-2 luminescence/OD600 ratio, 9 h; active compounds read low; strain lacks LuxN and CqsS sensors; 0 = neutral-control median; activity change, % at 7.5 µM; actives 0.4% (n = 300,000); in the data active = activity change below about -75%, passing the limit was not always enough;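 also: luminescence divided by OD600 gain over 9 h not by final OD600 alone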
PolyA inhibitor – blocks polyadenylation in yeast reporter cells; S. cerevisiae SKY197-pL101 polyadenylation reporter, beta-gal luminescence; efflux-impaired pdr1/pdr3 knockout yeast; score 100 = 6 SD above DMSO; activity score, % at 12 µM; actives 0.02% (n = 300,000);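 active = lowest replicate activity score at least 50, where 100 means six control SD above control mean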;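 also: yeast exposed to compound for 9 h at 30 °C; higher score means more reporter readthrough which indicates perturbed polyadenylation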
GSK3A inh – inhibitors of human GSK-3 alpha kinase | ADP-Glo luminescence, 60 min | inhibition, % at 10 µM | actives 0.1% (n = 320,000) | AID 2650;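 active = more than half of replicates show inhibition above 20%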;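 also: GST-tagged GSK-3 alpha with peptide substrate and 25 µM ATP; 0% = DMSO neutral wells and 100% = GW8510 positive control wells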
CR mimetic SO – yeast age-related superoxide inhibition as caloric restriction mimetic. actives 0.18% (n = 330,000). superoxide response (% of plate mean), % at 10 µM. AID 2690. S. cerevisiae aged cells, superoxide DHE fluorescence; active compounds read low;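 active = superoxide response under a set limit, about three screen SD below normal, cut at about 65% in these data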;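 also: yeast aged for seven days with compound at 30 °C before DHE staining; 100% = average MFI of all compound-treated wells on the plate with controls excluded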
GSK3B inh – human GSK3beta kinase inhibition; P49841; GST-GSK3beta kinase, ADP-Glo luminescence, 60 min; active compounds read low; activity score (negative = inhibition), % at 10 µM; actives 0.038% (n = 300,000); AID 2097;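 active = more than half of replicate wells score below -50%, meaning over 50% inhibition versus plate controls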;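 also: 0% = median DMSO wells and -100% = median GW8510 positive control wells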
Target sequence (P49841 whole entry, looked up): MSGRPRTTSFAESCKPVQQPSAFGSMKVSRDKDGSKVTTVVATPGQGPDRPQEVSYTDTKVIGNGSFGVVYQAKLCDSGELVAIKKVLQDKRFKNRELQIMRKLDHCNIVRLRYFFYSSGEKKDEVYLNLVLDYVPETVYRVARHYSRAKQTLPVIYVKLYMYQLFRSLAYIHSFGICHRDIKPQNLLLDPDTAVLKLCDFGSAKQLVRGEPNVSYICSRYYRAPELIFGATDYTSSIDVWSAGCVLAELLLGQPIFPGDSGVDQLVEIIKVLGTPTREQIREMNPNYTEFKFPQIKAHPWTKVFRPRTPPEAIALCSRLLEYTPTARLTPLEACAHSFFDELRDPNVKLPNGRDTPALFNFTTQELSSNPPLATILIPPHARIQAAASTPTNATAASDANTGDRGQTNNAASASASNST
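Test system: GST-fused GSK3beta enzyme, cell-free | Quantity: 1.6 ng GST-GSK3beta enzyme per well | Reagent: 25 µM ATP with peptide substrate | Schedule: 60 min enzyme reaction, room temperature | Signal: Luminescent ADP-Glo measurement of ADP formed | Read-out basis: Score relative to plate controls | Control set: DMSO and 20 µM GW8510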
STK33 inh – inhibitors of human STK33 kinase. Q9BYT3. purified STK33, MBP phosphorylation, ADP-Glo luminescence. inhibition, % at 10 µM. actives 0.073% (n = 320,000). AID 2661;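 active = inhibition at or above 25%, using the most active replicate where run in duplicate; inactive = inhibition below 25%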
* = called active by the depositor; / = not tested or not shown. Hits are enriched below; roughly 0.72% of the tested compounds scored in any of these assays.

SMILES	AI-2 QS mod	PolyA inhibitor	GSK3A inh	CR mimetic SO	GSK3B inh	STK33 inh
Cc1cc(-c2ccc(Cl)cc2)n2nc(C)cc2n1	26	-27	-1	102	-2	-1
S=C(Nc1ccccc1)Nc1ccc2cn[nH]c2c1	9	-5	27	123	-16	41*
O=C(NC(=S)NNC(=O)c1cccs1)c1ccc(Br)o1	-88*	-15	3	126	-4	1
COc1ccccc1N(CC(=O)NC1CCCC1)C(=O)CNC(=O)c1cccs1	4	-10	1	91	1	-1
O=C(NCc1ccccc1)NC1CCCCC1	-70	13	-1	87	3	-1
CN(C)S(=O)(=O)c1ccc(C(=O)OCC(=O)NC(=O)NC2CCCC2)cc1	/	/	5	108	/	12
CN(C)Cc1c(O)ccc2c1O/C(=C\C=C\c1ccccc1)C2=O	5	0	46	101	-54*	8
CCSc1nc(=S)cc(C)[nH]1	-1	2	-3	59*	6	3
Nc1nccnc1C(=O)OCC(=O)NCCc1ccc(S(N)(=O)=O)cc1	39	6	7	105	2	0
Cc1[nH]c(=O)[nH]c(=O)c1S(=O)(=O)Nc1ccc(Oc2ccccc2)cc1	37	-14	-5	109	5	0
C[C@@]12C(=O)OC(=O)[C@]1(C)C1CCC2O1	/	/	-2	51*	/	-2
COc1ccc(/C=C/c2nc3ccccc3n2C)cc1	10	14	45	99	-38	50*
O=C(CC1CS(=O)(=O)CC1CC(=O)Nc1ccc2c(c1)OCCO2)Nc1ccc2c(c1)OCCO2 (stereo not given)	14	11	-3	113	-1	-1
N#C/C(=N\Nc1ccccc1Cl)C(=O)c1ccccc1	13	-9	-2	105	0	0
COc1ccccc1-c1noc2ncnc(Nc3cccc(C)c3C)c12	17	0	-2	100	1	-1
Oc1ccc2c(c1)oc1cc(O)ccc12	-3	6	53*	75	3	12
O=C(NC12CC3CC(CC(C3)C1)C2)C1CCCN1C(=O)Nc1ccccc1 (stereo not given)	10	18	0	94	-1	0
COc1ccc(Nc2nc(NCCCN3CCOCC3)nc(N)c2[N+](=O)[O-])cc1	-4	0	85*	87	-56*	2
CN(C)S(=O)(=O)c1ccc(C(=O)OCC2CCCO2)cc1 (stereo not given)	-77*	12	-1	100	-2	0
CCn1c2ccccc2c(=O)c2ccccc21	26	-10	10	81	-18	31*
Cc1ccc(S(=O)(=O)Nc2cc(Cl)c(O)c3ncccc23)cc1	-227*	-3	-5	93	3	-4
COc1cc(-c2nnc(SCc3c(F)cccc3Cl)o2)cc(OC)c1OC	19	-12	-2	109	-3	-2
COc1cc(S(=O)(=O)N2CCN(C)CC2)c(OC)cc1Cl	35	4	-7	103	2	-1
NS(=O)(=O)c1ccc(Nc2nc(-c3ccc(O)cc3O)cs2)cc1	44	-4	61*	93	-28	17
Oc1oc(-c2ccccc2)nc1C=Nc1ccccc1	11	3	-3	94	5	0
SMILES	AI-2 QS mod	PolyA inhibitor	GSK3A inh	CR mimetic SO	GSK3B inh	STK33 inh
NS(=O)(=O)c1cccc(NC(=O)COC(=O)c2cc(Cl)ccc2[N+](=O)[O-])c1	-79*	16	-1	131	-2	0
COc1ccc(-c2nn(-c3ccccc3)cc2/C=N/O)cc1	7	-16	46	103	-54*	0
CN(C(=O)c1ccc(Br)o1)C1(C)CCS(=O)(=O)C1 (stereo not given)	-5	16	-1	113	-1	-1
CC(Oc1ccc(F)cc1)C(=O)Nc1ccccc1N1CCCCC1 (stereo not given)	16	-10	0	112	-1	-1
Cc1ccc(NC(=O)COC(=O)c2cc(Cl)ccc2[N+](=O)[O-])cc1	-92*	-13	-2	84	-2	-2
O=C(Nc1cc(S(=O)(=O)N2CCCC2)ccc1Cl)c1cc(F)c(F)c(F)c1F	/	/	-1	89	/	-2
COc1ccc(C2/C=C\CN(Cc3ccc(N(C)C)cc3)CC(=O)N2Cc2ccc(F)cc2)cc1 (stereo not given)	17	1	-1	97	3	-1

Bioassay records: PubChem BioAssay, several laboratories
